Assay outcomes: PubChem BioAssay, Broad Institute
DENV2 CPE rescue: protects cells from dengue virus 2 cytopathic effect | DENV2-infected cells, cytopathic effect rescue, plate reader | CPE inhibition, % at 9.99 µM | hit rate 1.7% among 350,000 | AID 651640; in the data active = CPE inhibition above about 20%, passing the limit was not always enough; inconclusive = no clear call, values can overlap the other calls; tested in BHK-21 cells;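 note: 0% = median of neutral control wells and 100% = median of positive control wells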
ERAP1 HTS inh: blocks human ERAP1 aminopeptidase activity | hit rate 0.15% among 340,000 | inhibition, % at 10.7 µM | recombinant ERAP1, Leu-AMC fluorescence, 60 min | AID 652197 | Q9NZ08;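 active = mean replicate inhibition of at least 30%, or all replicates individually reaching that 30% level; inactive = mean below 30% and not every replicate reaching it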;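 note: 0% = neutral control wells and 100% = L-leucinethiol positive control wells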
miR122 inh: miR-122 inhibition in Huh7 cells | Huh7 miR-122 Renilla luciferase sensor, 48 h; neutral wells = 0, positive control = 100 | activation (reporter increase), % at 12.5 µM | hit rate 0.3% among 340,000;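 active = mean replicate activation score at least 90 and every replicate individually at or above 90; inconclusive = only one of the two criteria met; inactive = neither criterion met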;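 note: higher luciferase means less miR-122 activity so hits act as miR-122 inhibitors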
GSIS activator: GLuc luminescence reporter in INS-1E cells, primary screen for activators of glucose-dependent secretion of insulin. INS-1E GLuc reporter insulin secretion, 2-3 h. activation, % at 16.6 µM. hit rate 0.61% among 370,000. AID 743287;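 active = lowest replicate activation of at least 40%, so every replicate reaches that level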;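 note: 0% = median of neutral control wells and 100% = median of IBMX positive control wells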
E-sel inducer: E-selectin induction on HUVECs | P16581 | HUVEC E-selectin immunofluorescence imaging; normalized: neutral wells 0, TNF-alpha wells 100 | activation, % at 7.58 µM | hit rate 0.37% among 260,000 | AID 686992;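 active = mean E-selectin-positive cell signal at least 10% of the positive control, reached in at least 60% of replicates, without over 20% cell loss; inconclusive = no rule given, readout overlaps actives, possibly toxicity-flagged; inactive = the rest, including those meeting only one limit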
Target sequence (P16581 whole entry, looked up): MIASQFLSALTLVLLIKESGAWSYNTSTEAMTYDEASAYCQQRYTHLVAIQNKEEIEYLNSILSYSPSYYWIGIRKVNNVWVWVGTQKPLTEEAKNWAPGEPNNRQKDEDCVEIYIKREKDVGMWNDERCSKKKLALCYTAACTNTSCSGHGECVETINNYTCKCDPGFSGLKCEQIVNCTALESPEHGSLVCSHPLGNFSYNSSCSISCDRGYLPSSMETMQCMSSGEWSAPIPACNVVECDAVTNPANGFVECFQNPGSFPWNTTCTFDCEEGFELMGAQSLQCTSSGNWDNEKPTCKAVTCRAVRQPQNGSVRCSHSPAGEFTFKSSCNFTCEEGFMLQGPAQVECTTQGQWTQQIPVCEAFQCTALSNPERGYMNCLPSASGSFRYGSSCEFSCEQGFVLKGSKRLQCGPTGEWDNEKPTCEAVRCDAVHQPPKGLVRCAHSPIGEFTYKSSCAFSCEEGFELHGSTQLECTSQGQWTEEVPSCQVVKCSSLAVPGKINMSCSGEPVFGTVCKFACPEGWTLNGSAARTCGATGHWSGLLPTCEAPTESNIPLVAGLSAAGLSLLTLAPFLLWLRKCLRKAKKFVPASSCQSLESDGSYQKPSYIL
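System: HUVEC / Compound: single concentration / Signal: immunofluorescence imaging / Read-out: percent E-selectin-positive cells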
CFTR F508del cor: CFTR F508del correction in bronchial cells; CFBE cells, YFP halide quenching; stimulated with forskolin plus potentiator P3; % fluorescence drop versus neutral controls; activity (quench increase), % at 7.58 µM; hit rate 0.36% among 350,000;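 active = mean added fluorescence quench of at least 8% versus neutral control, with both replicates also reaching 8%; inconclusive = only one of the mean or replicate conditions met; inactive = mean below 8% and not both replicates reaching 8%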;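 note: cells transiently co-express mutant CFTR-F508del with the halide-sensitive YFP; corrector assay measuring rescue of mutant channel to the surface after 24 h compound exposure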
Numbers without * were called inactive; u = inconclusive; x = no result given; [ ] = dose if it differs, or a comment. Sampled rows, rich in hits. Any-hit rate of the full collection: about 2.6%.

SMILES	DENV2 CPE rescue	ERAP1 HTS inh	miR122 inh	GSIS activator	E-sel inducer	CFTR F508del cor
Nc1ccn([C@@H]2O[C@H](C(=O)NCCc3ccc(F)cc3)[C@@H](O)[C@H]2O)c(=O)n1	87*	3	4	7	0	-1
NC(=S)NN=C1CCCCCCCCCC1	-6	-1	x	55*	0	2
Clc1ccccc1OCc1nc(-c2ccc(Br)o2)no1	-7	5	7	2	0	1
CN1c2ccc(-c3ccc(F)cc3)cc2[C@@H]2[C@@H](CCN2C(=O)CC2CC2)[C@@H]1CO	10	x	1[16.7 µM]	-12	1	0
C[C@H]1CN([C@@H](C)CO)C(=O)c2cccc(NC(=O)c3ccncc3)c2O[C@H]1CN(C)C(=O)Nc1ccccc1	16	2	8[16.7 µM]	10	0	-1
O=C(C[C@H]1CC[C@H](NS(=O)(=O)c2ccc(F)cc2)[C@H](CO)O1)NCc1ccccc1F	5	2	x	-9	0	-4
NNC(=O)c1[nH]c2ccc(Br)cc2c1-c1ccccc1	-7	-1	x	10	1	8
C[C@@H]1CCCCO[C@H](CN(C)C(=O)Nc2ccc(F)cc2)[C@H](C)CN([C@H](C)CO)C(=O)c2cc(NS(=O)(=O)c3cccs3)ccc2O1	68*	-2	-13[16.7 µM]	1	0	-1
O=C1C(=Cc2cccn2-c2ccc(O)cc2)C(=O)c2ccccc21	x	x	6	x	x	x
CCn1c(SCC(=O)N(C)C2CCCCC2)nc2cc(S(N)(=O)=O)ccc21	-3	2	-5	x	0	-1
FC(F)(F)c1cc(CCN2CCNC[C@@H]2Cc2ccccc2)cc(C(F)(F)F)c1	x	0	x	191*	0	2
COc1ccc(NC(=O)[C@@H]2CC=C[C@@H]3CCN(Cc4ccccc4)C(=O)[C@@H]32)cc1	25*	x	5	-15	0	1
CC12CCC(=O)N1C(C(=O)Nc1cccc(S(=O)(=O)N3CCCCCC3)c1)CS2 (stereo unspecified)	-9	0	6	-31	-6	0
C[C@H](CO)N1C[C@H](C)[C@H](CN(C)S(=O)(=O)c2ccc(C(F)(F)F)cc2)OCc2ccccc2-c2ccccc2C1=O	33*	2	x	-15	2	-4
CNC[C@@H]1OCCCC[C@H](C)Oc2ccc(N)cc2C(=O)N([C@@H](C)CO)C[C@H]1C	-1	-4	-5[16.7 µM]	x	x	2
C[C@@H]1CN([C@@H](C)CO)C(=O)Cc2cc(NC(=O)NC3CCCCC3)ccc2O[C@H]1CN(C)S(C)(=O)=O	5	0	7[16.7 µM]	14	9	0
O=C(Nc1ccc(S(=O)(=O)Nc2ncccn2)cc1)c1cccc([N+](=O)[O-])c1	71*	10	2	-2	0	-2
O=C(C[C@@H]1C=C[C@H](NC(=O)Nc2ccc(F)cc2)[C@H](CO)O1)NCCN1CCCC1	-2	2	1[16.7 µM]	4	0	0
CCCNC(=O)N1C[C@@H](C)[C@H](OC)CN(C)C(=O)c2cc(NS(=O)(=O)CC)ccc2OC[C@@H]1C	-13	0	1[16.7 µM]	-2	0	x
O=C1OC(c2ccccc2)(N(Nc2ccccc2)c2ccccc2)c2ccccc21 (stereo unspecified)	24*	-2	4	-4	0	1
COc1ccc(-c2ccc([C@@H]3[C@@H](C#N)N(C(=O)NC4CCCC4)[C@H]3CO)cc2)cc1	-5	6	x	10	0	0
C[C@@H]1CN([C@H](C)CO)C(=O)c2ccccc2-c2ccccc2CO[C@@H]1CN(C)C(=O)Oc1ccccc1	x	x	x	9	x	x
C[C@H]1CN([C@@H](C)CO)C(=O)c2cc(NC(=O)CCC(F)(F)F)ccc2O[C@@H]1CN(C)S(C)(=O)=O	21*	-4	-3[16.7 µM]	17	2	2
COC(=O)Cn1c2ccccc2c2nc(=O)cc(C)n21	6	-3	x	-10	x	-3
CCOc1ccc(NC(=O)C2CCCN2C(=O)Oc2ccccc2)cc1 (stereo unspecified)	-5	57*	-3	7	2	-4
SMILES	DENV2 CPE rescue	ERAP1 HTS inh	miR122 inh	GSIS activator	E-sel inducer	CFTR F508del cor
O=[N+]([O-])c1ccc(N=Nc2ncc[nH]2)cc1	14	0	x	-5	30*	8
COc1ccc(NC(=O)N(C)C[C@@H]2Oc3c(NC(=O)c4cc(C)nn4C)cccc3C(=O)N([C@H](C)CO)C[C@@H]2C)cc1	2	-1	10[16.7 µM]	7	x	2
COc1ccc(NC(=O)N(C)C[C@H]2Oc3ccc(N(C)C)cc3CC(=O)N([C@H](C)CO)C[C@@H]2C)cc1	16	-1	3[16.7 µM]	5	327*	1
C[C@@H]1CN([C@@H](C)CO)C(=O)c2cccc(NC(=O)Nc3ccc(F)cc3)c2O[C@@H]1CN(C)Cc1ccc(C(=O)Nc2ccccc2N)cc1	18	0	x	5	41	-2
C[C@@H]1CN([C@H](C)CO)C(=O)c2cc(NC(=O)c3ccncc3)ccc2O[C@@H](C)CCCCO[C@H]1CN(C)C(=O)Nc1cccc2ccccc12	-9	-5	-5[16.7 µM]	-3	0	3
COc1ccc(S(=O)(=O)N(C)C[C@H]2Oc3ccc(NS(=O)(=O)c4ccc(C)cc4)cc3C(=O)N([C@H](C)CO)C[C@H]2C)cc1	-2	-1	x	-26	7	4
COc1ccc(CN(C)C(=O)Cn2cc(C)c(=O)[nH]c2=O)cc1OC	u	3	-5	44*	0	-3
N#C[C@@H]1[C@@H](c2ccc(-c3cccnc3)cc2)[C@H](CO)N1C(=O)C1CCC1	10	1	x	1	0	1
Cc1ccc(C)c(N2CCN(C(=O)CCc3nc(-c4ccccc4)no3)CC2)c1	20*	0	5	-16	0	2
O=C(CC(F)(F)F)N1C[C@@H]2[C@H](c3ccccc31)[C@H](CO)N2C(=O)C1CCCC1	21*	-1	50[16.7 µM]	-6	0	-1
C[C@@H](NC(=O)C[C@H]1C[C@@H]2c3cc(NC(=O)NC4CCCC4)ccc3O[C@@H]2[C@H](CO)O1)c1ccccc1	6	-4	-5[16.7 µM]	-4	0	-3
CN1CCN(c2ccc(NC(=O)c3ccc(Oc4ccccc4)cc3)cc2)CC1	0	5	x	50*	0	0
CCN1CCN(c2ccc(S(=O)(=O)N3CCCCC3)cc2NC(=O)c2cc3ccccc3o2)CC1	u	2	x	46*	1	5
COc1ccc(CN(C)C[C@H]2OCCCC[C@H](C)Oc3ccc(NC(=O)c4ccncc4)cc3C(=O)N([C@H](C)CO)C[C@@H]2C)cc1	5	0	13[16.7 µM]	1	0	0
CS(=O)(=O)N1CCN(c2ccccc2NC(=O)c2ccco2)CC1	-2	-3	x	42*	x	4
